Assays:
HT-29 = assay: Cytotoxicity against human HT-29 cells after 24 hrs by SRB assay; assay type: functional; conditions: HT-29, 24 h
How it was run: (§1)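 NCI 60-line screen. Cells in RPMI 1640 with 5% FBS and 2 mM L-glutamine, seeded at 5,000–40,000 cells/well by doubling time, then incubated 24 h at 37 °C, 5% CO2 before dosing. Time-zero plates fixed with TCA at drug addition. DMSO stocks diluted in medium with gentamicin to five concentrations, […]. Protein read by SRB staining. GI50, TGI and LC50 derived relative to control and time-zero.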

OVCAR-5 = assay: Cytotoxicity against human OVCAR5 cells after 24 hrs by SRB assay; assay type: functional; conditions: OVCAR-5, 24 h; how it was run: as §1
BT-549 [1] = assay: (§2) Cytotoxicity against human BT549 cells after 24 hrs by SRB assay; assay type: cell-based; conditions: bt-549, 24 h
How it was run: (§3)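 NCI 60-cell screen. Cells grown in RPMI 1640 with 5% FBS and 2 mM L-glutamine, seeded at 5,000–40,000 cells/well, preincubated 24 h at 37 °C in 5% CO2. Drug stock in DMSO, diluted in medium with gentamicin; five final concentrations, 100, 10, 1.0, 0.1 and […]. Time-zero plates were TCA-fixed. Protein read by SRB staining; GI50, TGI and LC50 taken relative to time-zero.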

TK-10 = assay: Cytotoxicity against human TK10 cells after 24 hrs by SRB assay; assay type: functional; conditions: TK-10, 24 h
How it was run: (§4)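 NCI 60-cell screen. Cells are grown in RPMI 1640 with 5% FBS and 2 mM L-glutamine and seeded at 5,000–40,000 cells/well according to doubling time. They are preincubated 24 h at 37 °C in 5% CO2, and Tz plates are TCA-fixed at drug addition. Drug stock is in DMSO, diluted in medium with gentamicin, and tested at five concentrations (100, 10, 1.0, 0.1, […]). Protein is read by SRB staining. GI50, TGI and LC50 are derived relative to time-zero and control wells.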

SK-OV-3 [2] = assay: (§5) Cytotoxicity against human SKOV3 cells after 24 hrs by SRB assay; assay type: cell-based; conditions: sk-ov-3, 24 h
How it was run: (§6)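 NCI 60-cell-line screen: cells grown in RPMI 1640 with 5% FBS and 2 mM L-glutamine, seeded at 5,000–40,000 cells/well by doubling time, and preincubated 24 h at 37 °C in 5% CO2. Time-zero plates were TCA-fixed. DMSO stocks were diluted in medium with gentamicin to five concentrations (100, 10, 1.0, 0.1, […]). Protein was read by SRB, and GI50, TGI and LC50 were derived against time-zero.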

KM12 [3] = assay: (§7) Cytotoxicity against human KM12 cells after 24 hrs by SRB assay; assay type: functional; conditions: KM12, 24 h; how it was run: as §1
LOX IMVI = assay: Cytotoxicity against human LOXIMVI cells after 24 hrs by SRB assay; assay type: cell-based; how it was run: as §3
RPMI-8226 = assay: Cytotoxicity against human RPMI8226 cells after 24 hrs by SRB assay; assay type: functional; conditions: RPMI-8226, 24 h; how it was run: as §1
HL-60 = assay: Cytotoxicity against human HL60 cells after 24 hrs by SRB assay; assay type: cell-based; conditions: hl-60, 24 h; how it was run: as §3
MDA-MB-231 [4] = assay: (§8) Cytotoxicity against human MDA-MB-231 cells after 24 hrs by SRB assay; assay type: cell-based; conditions: mda-mb-231, 24 h; how it was run: as §3
MOLT-4 = assay: Cytotoxicity against human MOLT4 cells after 24 hrs by SRB assay; assay type: cell-based; conditions: molt-4, 24 h; how it was run: as §3
SK-MEL-5 [5] = assay: (§9) Cytotoxicity against human SK-MEL-5 cells after 24 hrs by SRB assay; assay type: cell-based; conditions: sk-mel-5, 24 h; how it was run: as §3
NCI/ADR-RES = assay: Cytotoxicity against human NCI/ADR-RES cells after 24 hrs by SRB assay; assay type: functional; how it was run: as §1
NCI-H460 = assay: Cytotoxicity against human NCI-H460 cells after 24 hrs by SRB assay; assay type: cell-based; conditions: nci-h460, 24 h; how it was run: as §3
SNB-75 = assay: Cytotoxicity against human SNB75 cells after 24 hrs by SRB assay; assay type: functional; conditions: SNB-75, 24 h; how it was run: as §4
COLO 205 = assay: Cytotoxicity against human COLO205 cells after 24 hrs by SRB assay; assay type: functional; conditions: COLO 205, 24 h; how it was run: as §1
CCRF-CEM = assay: Cytotoxicity against human CCRF-CEM cells after 24 hrs by SRB assay; assay type: cell-based; how it was run: as §3
M14 [6] = assay: (§10) Cytotoxicity against human M14 cells after 24 hrs by SRB assay; assay type: cell-based; conditions: m14, 24 h; how it was run: as §3
MCF7 = assay: Cytotoxicity against human MCF7 cells after 24 hrs by SRB assay; assay type: cell-based; conditions: mcf7, 24 h; how it was run: as §3
M14 [7] = assay: as §10; assay type: functional; conditions: M14, 24 h; how it was run: as §1
SK-MEL-5 [8] = assay: as §9; assay type: functional; conditions: SK-MEL-5, 24 h; how it was run: as §1
BT-549 [9] = assay: as §2; assay type: functional; conditions: BT-549, 24 h; how it was run: as §1
OVCAR-8 [10] = assay: (§11) Cytotoxicity against human OVCAR8 cells after 24 hrs by SRB assay; assay type: cell-based; conditions: ovcar-8, 24 h; how it was run: as §3
786-0 = assay: Cytotoxicity against human 786-0 cells after 24 hrs by SRB assay; assay type: cell-based; conditions: 786-0, 24 h; how it was run: as §3
SR = assay: Cytotoxicity against human SR cells after 24 hrs by SRB assay; assay type: functional; how it was run: as §4
SW-620 = assay: Cytotoxicity against human SW620 cells after 24 hrs by SRB assay; assay type: cell-based; conditions: sw-620, 24 h; how it was run: as §6
KM12 [11] = assay: as §7; assay type: cell-based; conditions: km12, 24 h; how it was run: as §3
U-251 = assay: Cytotoxicity against human U251 cells after 24 hrs by SRB assay; assay type: cell-based; conditions: u-251, 24 h; how it was run: as §6
SNB-19 = assay: Cytotoxicity against human SNB19 cells after 24 hrs by SRB assay; assay type: cell-based; conditions: snb-19, 24 h; how it was run: as §6
NCI-H522 [12] = assay: (§12) Cytotoxicity against human NCI-H522 cells after 24 hrs by SRB assay; assay type: cell-based; conditions: nci-h522, 24 h; how it was run: as §3
HCC 2998 = assay: Cytotoxicity against human HCC2998 cells after 24 hrs by SRB assay; assay type: functional; conditions: HCC 2998, 24 h; how it was run: as §1
T47D [13] = assay: (§13) Cytotoxicity against human T47D cells after 24 hrs by SRB assay; assay type: cell-based; how it was run: as §6
NCI-H522 [14] = assay: as §12; assay type: functional; conditions: NCI-H522, 24 h; how it was run: as §1
MDA-MB-231 [15] = assay: as §8; assay type: functional; conditions: MDA-MB-231, 24 h; how it was run: as §1
T47D [16] = assay: as §13; assay type: functional; how it was run: as §4
SK-OV-3 [17] = assay: as §5; assay type: functional; conditions: SK-OV-3, 24 h; how it was run: as §1
SK-MEL-28 = assay: Cytotoxicity against human SK-MEL-28 cells after 24 hrs by SRB assay; assay type: cell-based; conditions: sk-mel-28, 24 h; how it was run: as §3
OVCAR-8 [18] = assay: as §11; assay type: functional; conditions: OVCAR-8, 24 h; how it was run: as §1
SN12C = assay: Cytotoxicity against human SN12C cells after 24 hrs by SRB assay; assay type: cell-based; how it was run: as §6

`COc1ccc(C(=O)/C=C/c2cc3ccccc3[nH]c2=O)cc1` was tested, and the GI50 (HT-29) was 3.67 µM, the TGI (HT-29) was > 100 µM and the GI50 (OVCAR-5) was 3.6 µM. It also gave a TGI (OVCAR-5) of 18.4 µM, an LC50 (BT-549 [1]) of 46.3 µM and a GI50 (TK-10) of 3.54 µM. The TGI (TK-10) was 55.8 µM, the LC50 (SK-OV-3 [2]) was > 100 µM and the GI50 (KM12 [3]) was 2.85 µM. For the same molecule, the TGI (KM12 [3]) was 7.81 µM, the LC50 (LOX IMVI) was 33.3 µM and the GI50 (RPMI-8226) was 2.79 µM. The TGI (RPMI-8226) was > 100 µM, the LC50 (HL-60) was > 100 µM and the LC50 (MDA-MB-231 [4]) was > 100 µM. The LC50 (MOLT-4) was > 100 µM, the LC50 (SK-MEL-5 [5]) was 45 µM and the GI50 (NCI/ADR-RES) was 2.63 µM. It also gave a TGI (NCI/ADR-RES) of 8.44 µM, an LC50 (NCI-H460) of 66.8 µM and a GI50 (SNB-75) of 2.29 µM. It also gave a TGI (SNB-75) of 10.1 µM, a GI50 (COLO 205) of 3.66 µM and a TGI (COLO 205) of 13.4 µM. For the same molecule, the LC50 (CCRF-CEM) was > 100 µM, the LC50 (M14 [6]) was > 100 µM and the LC50 (MCF7) was > 100 µM. The GI50 (M14 [7]) was 4.06 µM, the TGI (M14 [7]) was 22.5 µM and the GI50 (SK-MEL-5 [8]) was 5.73 µM. It also gave a TGI (SK-MEL-5 [8]) of 18.1 µM, a GI50 (BT-549 [9]) of 2.7 µM and a TGI (BT-549 [9]) of 7.9 µM. For the same molecule, the LC50 (OVCAR-8 [10]) was > 100 µM, the LC50 (786-0) was > 100 µM and the GI50 (SR) was 2.83 µM. The TGI (SR) was > 100 µM, the LC50 (SW-620) was 40.2 µM and the LC50 (KM12 [11]) was 26.9 µM. The LC50 (U-251) was > 100 µM, the LC50 (SNB-19) was 75.8 µM and the LC50 (NCI-H522 [12]) was > 100 µM. For the same molecule, the GI50 (HCC 2998) was 2.5 µM, the TGI (HCC 2998) was 6.49 µM and the LC50 (T47D [13]) was > 100 µM. For the same molecule, the GI50 (NCI-H522 [14]) was 2.12 µM, the TGI (NCI-H522 [14]) was 6.13 µM and the GI50 (MDA-MB-231 [15]) was 3.29 µM. The TGI (MDA-MB-231 [15]) was 17.9 µM, the GI50 (T47D [16]) was 3.55 µM and the TGI (T47D [16]) was > 100 µM. For the same molecule, the GI50 (SK-OV-3 [17]) was 4.44 µM, the TGI (SK-OV-3 [17]) was > 100 µM and the LC50 (SK-MEL-28) was > 100 µM. For the same molecule, the GI50 (OVCAR-8 [18]) was 3.57 µM, the TGI (OVCAR-8 [18]) was > 100 µM and the LC50 (SN12C) was > 100 µM.

Source: ChEMBL document CHEMBL2086296, “Synthesis of novel quinoline-2-one based chalcones of potential anti-tumor activity” (Eur J Med Chem, 2012)
